# Activity calls are given as the source filed them. The calls are words filed in the database; no cut-off is given here.
# Biological target: T1, Interstitial collagenase (Homo sapiens, UniProt P03956)
# T1 sequence (P03956 whole entry): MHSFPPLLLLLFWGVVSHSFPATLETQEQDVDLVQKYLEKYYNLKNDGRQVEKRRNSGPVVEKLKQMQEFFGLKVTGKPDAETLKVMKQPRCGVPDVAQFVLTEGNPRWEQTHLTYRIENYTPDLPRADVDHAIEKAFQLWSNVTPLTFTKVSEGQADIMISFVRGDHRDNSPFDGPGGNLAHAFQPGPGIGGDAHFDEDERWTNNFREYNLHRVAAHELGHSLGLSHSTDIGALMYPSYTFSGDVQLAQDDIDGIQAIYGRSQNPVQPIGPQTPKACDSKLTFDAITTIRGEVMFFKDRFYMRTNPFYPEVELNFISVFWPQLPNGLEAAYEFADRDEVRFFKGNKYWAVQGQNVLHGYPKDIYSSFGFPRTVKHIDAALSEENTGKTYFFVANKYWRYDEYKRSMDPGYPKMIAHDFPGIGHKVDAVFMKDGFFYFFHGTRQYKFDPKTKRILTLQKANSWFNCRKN
# Experiment: Inhibition of human recombinant pro-MMP1 by spectrofluorimeter
row,Structure (SMILES),IC50 [nM]
1,CNC(=O)[C@H](Cc1c[nH]c2ccccc12)NC(=O)[C@@H](CC(=O)NNS(=O)(=O)c1ccc(-c2ccc(Br)cc2)cc1)CC(C)C,30
2,CNC(=O)[C@H](Cc1c[nH]c2ccccc12)NC(=O)[C@@H](CC(=O)NNS(=O)(=O)c1ccccc1[N+](=O)[O-])CC(C)C,850
3,CNC(=O)[C@H](Cc1c[nH]c2ccccc12)NC(=O)[C@@H](CC(=O)NNS(=O)(=O)c1c(C(C)C)cc(C(C)C)cc1C(C)C)CC(C)C,4000
4,CNC(=O)[C@H](Cc1c[nH]c2ccccc12)NC(=O)[C@@H](CC(=O)NNc1ccc(OC)cc1)CC(C)C,330
5,CNC(=O)[C@H](Cc1c(-c2ccccc2)[nH]c2ccccc12)NC(=O)[C@@H](CC(=O)NNS(=O)(=O)c1ccc(-c2ccc(Br)cc2)cc1)CC(C)C,350
6,CNC(=O)[C@H](Cc1c[nH]c2ccccc12)NC(=O)[C@@H](CC(=O)NNS(=O)(=O)c1ccc(Cl)cc1)CC(C)C,290
7,CNC(=O)[C@H](Cc1c[nH]c2ccccc12)NC(=O)[C@@H](CC(=O)NNc1ccc(Cl)c(Cl)c1)CC(C)C,5600

# Now from value to compound:
row,IC50 [nM],Structure (SMILES)
1,250,CNC(=O)[C@H](Cc1c[nH]c2ccccc12)NC(=O)[C@@H](CC(=O)NNS(=O)(=O)c1ccc(C)cc1)CC(C)C
2,440,CCCCCCCCCCCCCCCCS(=O)(=O)NNC(=O)C[C@@H](CC(C)C)C(=O)N[C@@H](Cc1c[nH]c2ccccc12)C(=O)NC
3,980,CCCCCCCCCCCCS(=O)(=O)NNC(=O)C[C@@H](CC(C)C)C(=O)N[C@@H](Cc1c[nH]c2ccccc12)C(=O)NC

# Biological target: 72 kDa type IV collagenase (Homo sapiens, UniProt P08253)
# Experiment: Inhibition of human recombinant pro-MMP2 by spectrofluorimeter
# Summary of the method: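 Pro-MMP-2 activated with […], 37 °C, 2 h. Assay: 1–2 nM enzyme in 50 mM Tris–HCl pH 7.5, 150 mM NaCl, 5 mM CaCl₂, 25 °C; 30 min inhibitor preincubation, then quenched fluorogenic substrate.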
# Sequence of 72 kDa type IV collagenase (P08253 whole entry): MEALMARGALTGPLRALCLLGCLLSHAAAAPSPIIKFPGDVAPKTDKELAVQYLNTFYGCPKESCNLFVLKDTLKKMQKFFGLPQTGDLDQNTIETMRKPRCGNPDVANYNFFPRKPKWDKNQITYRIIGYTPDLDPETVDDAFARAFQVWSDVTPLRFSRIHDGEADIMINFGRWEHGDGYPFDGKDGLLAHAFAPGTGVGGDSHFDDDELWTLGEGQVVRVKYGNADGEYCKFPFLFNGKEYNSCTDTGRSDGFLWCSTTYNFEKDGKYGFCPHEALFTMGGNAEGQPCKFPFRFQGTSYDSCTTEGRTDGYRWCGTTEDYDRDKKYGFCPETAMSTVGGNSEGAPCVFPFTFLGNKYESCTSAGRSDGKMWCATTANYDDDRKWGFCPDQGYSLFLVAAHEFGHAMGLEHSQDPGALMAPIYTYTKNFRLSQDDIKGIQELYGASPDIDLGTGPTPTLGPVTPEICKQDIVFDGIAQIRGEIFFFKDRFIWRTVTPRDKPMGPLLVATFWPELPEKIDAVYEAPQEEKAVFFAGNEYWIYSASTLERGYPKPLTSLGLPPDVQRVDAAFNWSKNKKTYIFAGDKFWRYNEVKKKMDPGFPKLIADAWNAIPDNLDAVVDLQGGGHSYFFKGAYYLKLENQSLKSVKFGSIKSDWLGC
Structure (SMILES),IC50 [nM],Ki [nM]
CCCCCC/C=C(\CC(=O)NNS(=O)(=O)c1ccc(-c2ccc(Br)cc2)cc1)C(=O)N[C@@H](Cc1c[nH]c2ccccc12)C(=O)NC,1810,–
CNC(=O)[C@H](Cc1c[nH]c2ccccc12)NC(=O)[C@@H](CC(=O)NNS(=O)(=O)c1ccc(-c2ccc(Br)cc2)cc1)CC(C)C,9.8,8.5
CNC(=O)[C@H](Cc1c[nH]c2ccccc12)NC(=O)[C@@H](CC(=O)NNS(=O)(=O)c1ccccc1[N+](=O)[O-])CC(C)C,320,–
CNC(=O)[C@H](Cc1c[nH]c2ccccc12)NC(=O)[C@@H](CC(=O)NNS(=O)(=O)c1c(C(C)C)cc(C(C)C)cc1C(C)C)CC(C)C,100,–
CNC(=O)[C@H](Cc1c[nH]c2ccccc12)NC(=O)[C@@H](CC(=O)NNc1ccc(OC)cc1)CC(C)C,10000,–
CNC(=O)[C@H](Cc1c(-c2ccccc2)[nH]c2ccccc12)NC(=O)[C@@H](CC(=O)NNS(=O)(=O)c1ccc(-c2ccc(Br)cc2)cc1)CC(C)C,247,–
CNC(=O)[C@H](Cc1c[nH]c2ccccc12)NC(=O)[C@@H](CC(=O)NNS(=O)(=O)c1ccc(Cl)cc1)CC(C)C,18,–
CNC(=O)[C@H](Cc1c[nH]c2ccccc12)NC(=O)[C@@H](CC(=O)NNc1ccc(Cl)c(Cl)c1)CC(C)C,10000,–

# Results, then the compound that gave them:
IC50 [nM],Ki [nM],Structure (SMILES)
24,–,CNC(=O)[C@H](Cc1c[nH]c2ccccc12)NC(=O)[C@@H](CC(=O)NNS(=O)(=O)c1ccc(C)cc1)CC(C)C
300,–,CCCCCCCCCCCCCCCCS(=O)(=O)NNC(=O)C[C@@H](CC(C)C)C(=O)N[C@@H](Cc1c[nH]c2ccccc12)C(=O)NC
1400,–,CCCCCCCCCCCCS(=O)(=O)NNC(=O)C[C@@H](CC(C)C)C(=O)N[C@@H](Cc1c[nH]c2ccccc12)C(=O)NC

# Biological target: Matrix metalloproteinase-9 (Homo sapiens, UniProt P14780)
# Experiment: Inhibition of human recombinant pro-MMP9 by spectrofluorimeter
# Summary of the method: (§1)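 Pro-enzymes (human recombinant) freshly activated with […] at 37 °C for 2 h. Activated MMP at 1–2 nM in 50 mM Tris–HCl pH 7.5, 150 mM NaCl, 5 mM CaCl₂ at 25 °C, preincubated 30 min with inhibitor before quenched fluorogenic substrate. Percent inhibition from triplicates at 5–7 concentrations within the 20–80% range.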
# Sequence of Matrix metalloproteinase-9 (P14780 whole entry): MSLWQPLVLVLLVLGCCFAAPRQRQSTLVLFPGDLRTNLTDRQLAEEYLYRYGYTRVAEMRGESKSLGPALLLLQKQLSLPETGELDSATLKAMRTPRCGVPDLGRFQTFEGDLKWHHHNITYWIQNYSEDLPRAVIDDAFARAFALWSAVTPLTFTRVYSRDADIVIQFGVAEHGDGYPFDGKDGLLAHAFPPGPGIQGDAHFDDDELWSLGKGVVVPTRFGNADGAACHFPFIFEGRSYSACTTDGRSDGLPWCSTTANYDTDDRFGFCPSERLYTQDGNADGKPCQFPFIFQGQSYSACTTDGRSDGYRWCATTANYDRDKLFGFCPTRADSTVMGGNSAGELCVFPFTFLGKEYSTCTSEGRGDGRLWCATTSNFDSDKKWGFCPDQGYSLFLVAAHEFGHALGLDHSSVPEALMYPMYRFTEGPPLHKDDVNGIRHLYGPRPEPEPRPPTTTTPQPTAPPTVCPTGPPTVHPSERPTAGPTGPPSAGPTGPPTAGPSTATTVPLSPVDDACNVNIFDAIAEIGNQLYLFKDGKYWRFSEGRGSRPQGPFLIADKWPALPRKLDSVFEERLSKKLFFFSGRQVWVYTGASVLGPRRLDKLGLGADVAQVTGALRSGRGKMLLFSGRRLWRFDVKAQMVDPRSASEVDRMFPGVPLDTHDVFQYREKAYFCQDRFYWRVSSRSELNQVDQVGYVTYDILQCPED
IC50 [nM],Ki [nM],Structure (SMILES)
2560,–,CCCCCC/C=C(\CC(=O)NNS(=O)(=O)c1ccc(-c2ccc(Br)cc2)cc1)C(=O)N[C@@H](Cc1c[nH]c2ccccc12)C(=O)NC
3,3.6,CNC(=O)[C@H](Cc1c[nH]c2ccccc12)NC(=O)[C@@H](CC(=O)NNS(=O)(=O)c1ccc(-c2ccc(Br)cc2)cc1)CC(C)C
18,–,CNC(=O)[C@H](Cc1c(-c2ccccc2)[nH]c2ccccc12)NC(=O)[C@@H](CC(=O)NNS(=O)(=O)c1ccc(-c2ccc(Br)cc2)cc1)CC(C)C

# Biological target: T2, Matrilysin (Homo sapiens, UniProt P09237)
# T2 sequence (P09237 whole entry): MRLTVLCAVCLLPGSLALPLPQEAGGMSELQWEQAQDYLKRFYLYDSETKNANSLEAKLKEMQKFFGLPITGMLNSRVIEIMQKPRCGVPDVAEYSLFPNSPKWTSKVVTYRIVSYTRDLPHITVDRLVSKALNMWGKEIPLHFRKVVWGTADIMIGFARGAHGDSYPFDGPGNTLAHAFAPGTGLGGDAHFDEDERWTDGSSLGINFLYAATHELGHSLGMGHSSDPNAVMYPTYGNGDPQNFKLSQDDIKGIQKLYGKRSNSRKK
# Experiment: Inhibition of human recombinant pro-MMP7 by spectrofluorimeter
# Summary of the method: as §1
IC50 [nM],Ki [nM],Structure (SMILES)
475,523,CNC(=O)[C@H](Cc1c[nH]c2ccccc12)NC(=O)[C@@H](CC(=O)NNS(=O)(=O)c1ccc(-c2ccc(Br)cc2)cc1)CC(C)C

# Biological target: Matrix metalloproteinase-14 (Homo sapiens, UniProt P50281)
# Experiment: Inhibition of human recombinant MMP14 catalytic domain by spectrofluorimeter
# Summary of the method: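 Human recombinant MT1-MMP catalytic domain at 1–2 nM in 50 mM Tris–HCl pH 7.5, 150 mM NaCl, 5 mM CaCl₂ at 25 °C. Inhibitors at 5–7 concentrations preincubated with enzyme for 30 min, then quenched fluorogenic peptide substrate added. Percent inhibition measured in triplicate within a 20–80% inhibition range.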
Structure (SMILES),Activity,IC50 [nM],Ki [nM]
CCCCCC/C=C(\CC(=O)NNS(=O)(=O)c1ccc(-c2ccc(Br)cc2)cc1)C(=O)N[C@@H](Cc1c[nH]c2ccccc12)C(=O)NC,inactive,–,–
CNC(=O)[C@H](Cc1c[nH]c2ccccc12)NC(=O)[C@@H](CC(=O)NNS(=O)(=O)c1ccc(-c2ccc(Br)cc2)cc1)CC(C)C,–,17000,1900
CNC(=O)[C@H](Cc1c[nH]c2ccccc12)NC(=O)[C@@H](CC(=O)NNS(=O)(=O)c1ccccc1[N+](=O)[O-])CC(C)C,–,1100,–
CNC(=O)[C@H](Cc1c[nH]c2ccccc12)NC(=O)[C@@H](CC(=O)NNS(=O)(=O)c1c(C(C)C)cc(C(C)C)cc1C(C)C)CC(C)C,–,3100,–
CNC(=O)[C@H](Cc1c[nH]c2ccccc12)NC(=O)[C@@H](CC(=O)NNc1ccc(OC)cc1)CC(C)C,–,> 10000,–
CNC(=O)[C@H](Cc1c(-c2ccccc2)[nH]c2ccccc12)NC(=O)[C@@H](CC(=O)NNS(=O)(=O)c1ccc(-c2ccc(Br)cc2)cc1)CC(C)C,–,1240,–
CNC(=O)[C@H](Cc1c[nH]c2ccccc12)NC(=O)[C@@H](CC(=O)NNS(=O)(=O)c1ccc(Cl)cc1)CC(C)C,–,190,–
CNC(=O)[C@H](Cc1c[nH]c2ccccc12)NC(=O)[C@@H](CC(=O)NNc1ccc(Cl)c(Cl)c1)CC(C)C,–,1000,–

# Further lines, results first:
Activity,IC50 [nM],Ki [nM],Structure (SMILES)
–,5.2,–,CNC(=O)[C@H](Cc1c[nH]c2ccccc12)NC(=O)[C@@H](CC(=O)NO)CC(C)C [ILOMASTAT]
–,2600,–,CNC(=O)[C@H](Cc1c[nH]c2ccccc12)NC(=O)[C@@H](CC(=O)NNS(=O)(=O)c1ccc(C)cc1)CC(C)C
–,5100,–,CCCCCCCCCCCCCCCCS(=O)(=O)NNC(=O)C[C@@H](CC(C)C)C(=O)N[C@@H](Cc1c[nH]c2ccccc12)C(=O)NC
–,9700,–,CCCCCCCCCCCCS(=O)(=O)NNC(=O)C[C@@H](CC(C)C)C(=O)N[C@@H](Cc1c[nH]c2ccccc12)C(=O)NC

# Biological target: Stromelysin-1 (Homo sapiens, UniProt P08254)
# Experiment: Inhibition of human recombinant MMP3 catalytic domain by spectrofluorimeter
# Summary of the method: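 MMP-3 human recombinant catalytic domain (1–2 nM) was assayed in 50 mM Tris–HCl pH 7.5, 5 mM CaCl₂, […] at 25 °C. Enzyme and inhibitor were preincubated for 30 min before quenched fluorogenic substrate was added. Triplicate percent inhibition was taken at 5–7 inhibitor concentrations spanning 20–80% inhibition.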
# Sequence of Stromelysin-1 (P08254 whole entry, the tested form may be a part): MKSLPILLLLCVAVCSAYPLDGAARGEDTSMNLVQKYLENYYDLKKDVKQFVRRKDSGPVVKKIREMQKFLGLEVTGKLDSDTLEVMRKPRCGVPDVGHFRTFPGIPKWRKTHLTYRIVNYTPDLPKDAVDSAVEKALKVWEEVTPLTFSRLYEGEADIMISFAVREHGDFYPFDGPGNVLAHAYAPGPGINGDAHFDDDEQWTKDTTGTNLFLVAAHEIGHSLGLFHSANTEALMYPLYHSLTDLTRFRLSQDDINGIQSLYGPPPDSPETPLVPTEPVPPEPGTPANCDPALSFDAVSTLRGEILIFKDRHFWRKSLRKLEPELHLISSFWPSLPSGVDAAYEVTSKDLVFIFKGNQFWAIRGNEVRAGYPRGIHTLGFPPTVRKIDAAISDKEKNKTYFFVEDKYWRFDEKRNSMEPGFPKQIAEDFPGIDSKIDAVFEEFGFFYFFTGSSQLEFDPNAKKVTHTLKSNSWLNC
IC50 [nM],Ki [nM],Structure (SMILES)
2540,–,CCCCCC/C=C(\CC(=O)NNS(=O)(=O)c1ccc(-c2ccc(Br)cc2)cc1)C(=O)N[C@@H](Cc1c[nH]c2ccccc12)C(=O)NC
1700,415,CNC(=O)[C@H](Cc1c[nH]c2ccccc12)NC(=O)[C@@H](CC(=O)NNS(=O)(=O)c1ccc(-c2ccc(Br)cc2)cc1)CC(C)C
26,–,CNC(=O)[C@H](Cc1c[nH]c2ccccc12)NC(=O)[C@@H](CC(=O)NO)CC(C)C [ILOMASTAT]
53,–,CNC(=O)[C@H](Cc1c(-c2ccccc2)[nH]c2ccccc12)NC(=O)[C@@H](CC(=O)NNS(=O)(=O)c1ccc(-c2ccc(Br)cc2)cc1)CC(C)C

# Species: Homo sapiens
# Experiment: Selectivity ratio of IC50 for human recombinant pro-MMP2 to IC50 for human recombinant pro-MMP1
row,Ratio IC50,Structure (SMILES)
1,10,CNC(=O)[C@H](Cc1c[nH]c2ccccc12)NC(=O)[C@@H](CC(=O)NNS(=O)(=O)c1ccc(C)cc1)CC(C)C

# From ChEMBL document CHEMBL1152126 (Bioorg Med Chem, 2008)
